Data on 20 molecules can be found in ChEMBL document CHEMBL3102803, “Design, synthesis, and biological evaluation of novel piperidine-4-carboxamide derivatives as potent CCR5 inhibitors” (Eur J Med Chem, 2014).

The target of series [1] is T1, C-C chemokine receptor type 5 (Homo sapiens, UniProt P51681). Kind of series: Inhibition of CCR5 (unknown origin) expressed in CHO cells assessed as inhibition of RANTES-induced intracellular Ca2+ mobilization after 10 mins by Fluo-4 AM staining-based fluorescence assay. In kind it is functional, cell-based. A general note: A change in cytosolic calcium serves as a functional read-out for many receptors and channels.

The next series concerns HEK293. Kind of series: Cytotoxicity against HEK293 cells at 50 uM after 7 hrs by CCK-8 assay. Type of series: cell-based. The following applies: human, hek293, 7 h. Summed up: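 HEK293 cells at 5000 cells/well preincubated 24 h at 37 °C in 5% CO2, then exposed to compound for 7 h. CCK-8 reagent added, plates incubated a further 2 h at 37 °C, and absorbance read at […].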
Background: Tetrazolium assays rely on reduction of a dye to a coloured formazan, in cell work by metabolically active cells.

In a further series the target is hERG (KCNH2) (Homo sapiens, UniProt Q12809). Kind of series: Inhibition of human ERG at 3 uM by patch clamp assay. (Patch clamp records ionic current or voltage across a cell membrane.)
The nature of series [2]: Oral bioavailability in Sprague-Dawley rat at 25 mg/kg. Type of series: ADME, organism-based. The following applies: in vivo.
The nature of series [3]: Half life in Sprague-Dawley rat at 25 mg/kg, po. Type of series: ADME, organism-based. The following applies: in vivo. Details: dose 25 mg/kg, route oral.
Series [4] in a line: Half life in Sprague-Dawley rat at 4 mg/kg, iv. Further details: dose 4 mg/kg, route intravenous. The following applies: in vivo. In kind it is ADME, organism-based.
A short description of series [5]: AUC (0 to 24 hrs) in Sprague-Dawley rat at 25 mg/kg, po. In kind it is ADME, organism-based. Further details: time < 24 hr, dose 25 mg/kg, route oral. The following applies: plasma.
A short description of series [6]: AUC (0 to 24 hrs) in Sprague-Dawley rat at 4 mg/kg, iv. Type of series: ADME, organism-based. Further details: time < 24 hr, dose 4 mg/kg, route intravenous. The following applies: plasma.
Series [7] can be described thus: Plasma clearance in Sprague-Dawley rat at 25 mg/kg, po. In kind it is ADME, organism-based. Further details: dose 25 mg/kg, route oral.
The nature of series [8]: Plasma clearance in Sprague-Dawley rat at 4 mg/kg, iv. Type of series: ADME, organism-based. Further details: dose 4 mg/kg, route intravenous.
The test system of a further series is Rattus norvegicus. Kind of series: Volume of distribution at steady state in Sprague-Dawley rat at 25 mg/kg, po. In kind it is ADME, organism-based. Details: dose 25 mg/kg, route oral. Particulars: in vivo.
Series [9] is described as follows: Volume of distribution at steady state in Sprague-Dawley rat at 4 mg/kg, iv. Details: dose 4 mg/kg, route intravenous. Type of series: ADME, organism-based. The following applies: in vivo, read-out: Vdss.
The subject of series [10] is Human immunodeficiency virus 1. Kind of series: Antiviral activity against HIV-1 infected in human SupT1 cells assessed as inhibition of viral infectivity after 48 hrs by luciferase reporter gene assay. Type of series: functional, organism-based. Particulars: Human immunodeficiency virus 1, SUP-T1, 48 h. In a few lines:
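Pseudovirions made by co-transfecting 293T cells with pNL-Luc-E- and pENV-R5. Supernatant collected at 48 h, filtered, and capsid protein quantified by p24 antigen-capture ELISA. SupT1 cells (1 × 10^5) infected with supernatant in the presence of compound, lysed 48 h post-infection, and firefly luciferase activity measured.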

Series [11] has as its target T1, C-C chemokine receptor type 5. Kind of series: Antagonist activity at CCR5 (unknown origin) expressed in CHO cell membranes assessed as inhibition of RANTES-stimulated [35S]-GTPgammaS binding after 1 hr by liquid scintillation counting analysis. In kind it is functional.

The IC50 is the concentration needed to halve the response being measured. One may read the inhibition as the share of the control response that was lost under treatment. As usually defined, the bioavailability is dose-corrected exposure relative to a reference, in per cent. For orientation: half-life means the time in which the quantity being followed falls by half. For orientation: AUC(0-t) means exposure summed from dosing to a finite time, without extrapolation to infinity. A higher AUC(0-t) goes with more exposure. In general, CL/F refers to clearance divided by bioavailability, as obtained after extravascular dosing. As a reminder, the clearance is the rate of elimination divided by the concentration.

T1 sequence (P51681 whole entry): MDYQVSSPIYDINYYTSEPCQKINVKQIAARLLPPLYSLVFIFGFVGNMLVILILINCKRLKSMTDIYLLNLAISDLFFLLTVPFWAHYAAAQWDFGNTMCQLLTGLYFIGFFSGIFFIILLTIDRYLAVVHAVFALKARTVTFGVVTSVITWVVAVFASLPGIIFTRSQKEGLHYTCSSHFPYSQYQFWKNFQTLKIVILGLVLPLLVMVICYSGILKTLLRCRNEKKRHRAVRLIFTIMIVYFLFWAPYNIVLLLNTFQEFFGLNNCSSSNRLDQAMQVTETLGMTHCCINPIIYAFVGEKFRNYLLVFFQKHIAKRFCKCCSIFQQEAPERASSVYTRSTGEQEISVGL
hERG (KCNH2), sequence (Q12809 whole entry): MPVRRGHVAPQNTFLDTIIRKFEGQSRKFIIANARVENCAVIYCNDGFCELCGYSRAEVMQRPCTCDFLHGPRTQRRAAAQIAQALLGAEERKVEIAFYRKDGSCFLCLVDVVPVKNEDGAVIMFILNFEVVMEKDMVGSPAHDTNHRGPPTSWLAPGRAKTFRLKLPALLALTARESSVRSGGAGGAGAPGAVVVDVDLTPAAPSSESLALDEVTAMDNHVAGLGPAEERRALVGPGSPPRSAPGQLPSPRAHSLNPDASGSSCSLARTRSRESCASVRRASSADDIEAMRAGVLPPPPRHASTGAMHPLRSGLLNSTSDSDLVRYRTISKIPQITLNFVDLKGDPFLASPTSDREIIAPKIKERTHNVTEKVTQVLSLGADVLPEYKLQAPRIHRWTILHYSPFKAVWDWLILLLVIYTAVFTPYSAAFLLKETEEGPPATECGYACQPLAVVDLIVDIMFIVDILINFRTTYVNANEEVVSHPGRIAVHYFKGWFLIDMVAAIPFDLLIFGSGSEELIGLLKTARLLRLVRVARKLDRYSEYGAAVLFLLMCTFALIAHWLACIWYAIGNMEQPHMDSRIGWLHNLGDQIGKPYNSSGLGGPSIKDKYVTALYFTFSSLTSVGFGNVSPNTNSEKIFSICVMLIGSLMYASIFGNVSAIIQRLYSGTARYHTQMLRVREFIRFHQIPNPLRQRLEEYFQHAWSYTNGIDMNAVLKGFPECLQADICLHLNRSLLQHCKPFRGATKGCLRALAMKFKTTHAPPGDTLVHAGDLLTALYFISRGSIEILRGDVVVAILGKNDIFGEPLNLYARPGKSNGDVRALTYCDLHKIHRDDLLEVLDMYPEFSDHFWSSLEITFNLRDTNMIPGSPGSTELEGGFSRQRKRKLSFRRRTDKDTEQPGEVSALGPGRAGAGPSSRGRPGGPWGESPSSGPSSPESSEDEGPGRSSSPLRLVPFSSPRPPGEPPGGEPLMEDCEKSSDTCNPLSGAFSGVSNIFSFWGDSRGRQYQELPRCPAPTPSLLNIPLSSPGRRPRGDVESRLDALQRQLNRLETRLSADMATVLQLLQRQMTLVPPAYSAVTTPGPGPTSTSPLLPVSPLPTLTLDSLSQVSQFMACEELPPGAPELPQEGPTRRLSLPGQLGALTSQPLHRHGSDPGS

As to `CCN(Cc1ccc(C)cc1)C(=O)C1CCN(CCCN(C(=O)C2CCN(C(C)=O)CC2)c2cccc(Cl)c2)CC1`, in series [1], the IC50 was 202 nM. In addition, the Activity result with HEK293 is on record as “Non-toxic”.
On the same counts, the results for `CCN(Cc1ccc(F)cc1)C(=O)C1CCN(CCCN(C(=O)C2CCN(C(C)=O)CC2)c2cccc(Cl)c2)CC1` are 320 nM and “Non-toxic”.
Consider `CCN(Cc1ccc(Cl)cc1)C(=O)C1CCN(CCCN(C(=O)C2CCN(C(C)=O)CC2)c2cccc(Cl)c2)CC1`, for which the IC50 in [1] was 93.5 nM. Also, the Activity entry in the series on HEK293 was “Non-toxic”.
For `CCN(Cc1ccc(C#N)cc1)C(=O)C1CCN(CCCN(C(=O)C2CCN(C(C)=O)CC2)c2cccc(Cl)c2)CC1`, in series [1], the IC50 was determined as 473 nM. In addition, in the series with HEK293, the Activity result was “Non-toxic”.
In the case of `CC(=O)N1CCC(C(=O)N(CCCN2CCC(C(=O)N(C)Cc3ccccc3)CC2)c2cccc(Cl)c2)CC1`, the IC50 in [1] came to 64.1 nM. Besides, the Activity result in the series with HEK293 was “Non-toxic”.
As to `CC(=O)N1CCC(C(=O)N(CCCN2CCC(C(=O)NCc3ccccc3)CC2)c2cccc(Cl)c2)CC1`, at hERG (KCNH2), the inhibition at 3 µM came to 15.2%. Further, in [2], the bioavailability worked out at 15%. The half-life in series [3] was 42.6 min; in series [4], 44.4 min. The figures for the AUC(0-t) at 24 h in series [5] and in [6] were 3130 ng·h/mL and 3250 ng·h/mL, respectively. Besides, in series [7], the CL/F was 148 mL/min/kg. The molecule further had a clearance in series [8] of 20.8 mL/min/kg. This molecule also had a Vdss in the series on Rattus norvegicus of 8.99 L/kg. Further, the Vd in [9] turned out to be 1.23 L/kg. The values for the IC50 in series [10] and in [1] were 73 nM and 25.7 nM, respectively. For the same molecule, in the series with HEK293, the Activity entry is recorded as “Non-toxic”.
Consider `CC(=O)N1CCC(C(=O)N(CCCN2CCC(C(=O)NCc3ccc(F)cc3)CC2)c2cccc(Cl)c2)CC1`, for which, in series [1], the IC50 turned out to be 35.5 nM. Also, in the series with HEK293, the Activity entry is listed as “Non-toxic”.
On to `CC(=O)N1CCC(C(=O)N(CCCN2CCC(C(=O)NCc3ccc(Cl)cc3)CC2)c2cccc(Cl)c2)CC1`, for which the figures for the IC50 in series [10] and in series [1] were 94.1 nM and 25.5 nM, respectively. For the same molecule, in the series with HEK293, the Activity entry is “Non-toxic”.
For `CC(=O)N1CCC(C(=O)N(CCCN2CCC(C(=O)NCc3ccc(C#N)cc3)CC2)c2cccc(Cl)c2)CC1`, the IC50 in [1] is 75.3 nM. In addition, the Activity result with HEK293 was “Non-toxic”.
In the case of `CC(=O)N1CCC(C(=O)N(CCCN2CCC(C(=O)Nc3ccccc3)CC2)c2cccc(Cl)c2)CC1`, in [1], the IC50 was more than 1000 nM. The Activity result in the series with HEK293 is reported as “Non-toxic”.
On to `CCN(C(=O)C1CCN(CCCN(C(=O)C2CCN(C(C)=O)CC2)c2cccc(Cl)c2)CC1)c1ccccc1`, for which the IC50 in [1] is more than 1000 nM. The Activity entry with HEK293 is listed as “Non-toxic”.
Turning to `CC(=O)N1CCC(C(=O)N(CCCN2CCC(C(=O)NCCc3ccccc3)CC2)c2cccc(Cl)c2)CC1`, the IC50 in [1] turned out to be 76 nM. Besides, in the series on HEK293, the Activity entry is recorded as “Non-toxic”.
On the same counts, the results for `CC(=O)N1CCC(C(=O)N(CCCN2CCC(C(=O)NCCc3ccc(F)cc3)CC2)c2cccc(Cl)c2)CC1` are 197 nM and “Non-toxic”.
Regarding `CC(=O)N1CCC(C(=O)N(CCCN2CCC(C(=O)NCCc3ccc(Cl)cc3)CC2)c2cccc(Cl)c2)CC1`, in [1], the IC50 stood at 86.7 nM. The Activity entry in the series on HEK293 is “Non-toxic”.
Turning to `CCN(CCc1ccccc1)C(=O)C1CCN(CCCN(C(=O)C2CCN(C(C)=O)CC2)c2cccc(Cl)c2)CC1`, the IC50 in series [1] was determined as 26.4 nM. Moreover, in the series with HEK293, the Activity result is “Non-toxic”.
For the molecule `CCN(CCc1ccc(F)cc1)C(=O)C1CCN(CCCN(C(=O)C2CCN(C(C)=O)CC2)c2cccc(Cl)c2)CC1`, the IC50 in series [1] stood at 152 nM. Besides, the Activity result in the series on HEK293 is reported as “Non-toxic”.
On the same counts, the results for `CCN(CCc1ccc(Cl)cc1)C(=O)C1CCN(CCCN(C(=O)C2CCN(C(C)=O)CC2)c2cccc(Cl)c2)CC1` are 126 nM and “Non-toxic”.
Consider `CCN(C(=O)Cc1ccccc1)C1CCN(CCCN(C(=O)C2CCN(C(C)=O)CC2)c2cccc(Cl)c2)CC1`, for which the IC50 came to 252 nM in [1] and 7 nM in series [11].
With `CCN(Cc1ccccc1)C(=O)C1CCN(CCCN(C(=O)C2CCN(C(C)=O)CC2)c2cccc(Cl)c2)CC1`, the IC50 in [1] was 525 nM. The Activity result in the series on HEK293 is given as “Non-toxic”.
On to `Cc1nnc(C(C)C)n1[C@H]1C[C@H]2CC[C@@H](C1)N2CC[C@H](NC(=O)C1CCC(F)(F)CC1)c1ccccc1` [MARAVIROC], for which the IC50 in [10] turned out to be 1.1 nM.
